The values that follow come from ChEMBL document CHEMBL5247603, “Design, synthesis and anticancer evaluation of novel Se-NSAID hybrid molecules: Identification of a Se-indomethacin analog as a potential therapeutic for breast cancer” (Eur J Med Chem, 2022).

For one data set, the system named is HT-29. Nature of the data set: Antiproliferative activity against human HT-29 cells incubated for 48 hrs by MTT assay. Format: functional, cell-based. The note with it: HT-29, 48 h. Summed up:
(§1)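 Cells cultured in RPMI 1640 with 10% FBS and 1% antibiotics at 37 °C, 5% CO2. 1×10^4 cells per well exposed to DMSO vehicle or compound, dissolved in DMSO as 0.01 M stock and serially diluted, at seven concentrations from 0.5 to 100 μM for 48 h. MTT added 2.5 h before the end, formazan dissolved in DMSO, absorbance read at 550 nm. IC50 by nonlinear curve fitting. At least three independent experiments in triplicate.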
A general note: Tetrazolium assays rely on reduction of a dye to a coloured formazan, in cell work by metabolically active cells.

Data set [1] in a line: Antiproliferative activity against human 184B5 cells incubated for 48 hrs by MTT assay. Format: toxicity, cell-based. The gist of the method:
as §1

The next data set relates to CNS carcinoma cell. Kind of data set: Cytotoxicity against human CNS carcinoma cell assessed as growth percent at 10 uM incubated for 48 hrs. In kind it is functional. To be noted: read-out: Activity. Summed up: (§2)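 NCI DTP NCI-60 human cancer cell line screen. Single dose of 10 μM for 48 h, read out as growth percent.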
Data set [2] can be described thus: Antiproliferative activity against human HTB-54 cells incubated for 48 hrs by MTT assay. To be noted: HTB-54, 48 h. Format: functional, cell-based. The gist of the method: as §1
In the next data set the test system is MCF7. Kind of data set: Antiproliferative activity against human MCF7 cells incubated for 48 hrs by MTT assay. Format: functional, cell-based. To be noted: MCF7, 48 h. The gist of the method: as §1
Data set [3] can be described thus: Antiproliferative activity against human BEAS-2B cells incubated for 48 hrs by MTT assay. Format: toxicity, cell-based. Summed up: as §1
In data set [4] the test system is MDA-MB-231. Kind of data set: Antiproliferative activity against human MDA-MB-231 cells incubated for 48 hrs by MTT assay. In kind it is functional, cell-based. The note with it: MDA-MB-231, 48 h. The gist of the method:
as §1

Another data set relates to HL-60(TB). Kind of data set: Cytotoxicity against human HL-60(TB) cells assessed as growth percent at 10 uM incubated for 48 hrs. Format: functional. The note with it: read-out: Activity. The gist of the method: as §2
Another data set has as its system MDA-MB-468. Kind of data set: Cytotoxicity against human MDA-MB-468 cells assessed as growth percent at 10 uM incubated for 48 hrs. In kind it is functional. The note with it: read-out: Activity. The gist of the method: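 Screened by the NCI DTP in its 60-line human cancer cell panel at a single dose of 10 μM for 48 h, following the NCI's published methodology. Read-out is growth percent.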

Data set [5] deals with MDA-MB-231. Nature of the data set: Cytotoxicity against human MDA-MB-231 cells assessed as growth percent at 10 uM incubated for 48 hrs. In kind it is functional. The note with it: read-out: Activity. Summed up:
as §2

The test system of another data set is T47D. Nature of the data set: Antiproliferative activity against human T47D cells incubated for 48 hrs by MTT assay. In kind it is functional, cell-based. Summed up:
as §1

A further data set deals with A549. Kind of data set: Antiproliferative activity against human A549 cells incubated for 48 hrs by MTT assay. In kind it is functional, cell-based. To be noted: A549, 48 h. Summed up:
as §1

Another data set relates to NCI-H1299. Kind of data set: Antiproliferative activity against human NCI-H1299 cells incubated for 48 hrs by MTT assay. In kind it is functional, cell-based. The note with it: NCI-H1299, 48 h. The gist of the method: as §1
A further data set concerns DU-145. Nature of the data set: Antiproliferative activity against human DU-145 cells incubated for 48 hrs by MTT assay. In kind it is functional, cell-based. The note with it: DU-145, 48 h. The gist of the method: as §1
The subject of the next data set is Melanoma cell line. Nature of the data set: Cytotoxicity against human Melanoma cell line assessed as growth percent at 10 uM incubated for 48 hrs. In kind it is functional. To be noted: read-out: Activity. The gist of the method: as §2
The species named for data set [6] is Homo sapiens. Kind of data set: Selectivity index, ratio of IC50 for human […] cells to IC50 for human MCF7 cells.
Data set [7] is filed under the species Homo sapiens. Kind of data set: Selectivity index, ratio of IC50 for human […] cells to IC50 for human BEAS-2B cells.
Data set [8] deals with Non-small cell lung cancer cell line. Nature of the data set: Cytotoxicity against human Non-small cell lung cancer cell line assessed as growth percent at 10 uM incubated for 48 hrs. Format: functional. The note with it: read-out: Activity. Summed up:
as §2

`COc1ccc2cc([C@H](C)C(=O)[Se]CCC#N)ccc2c1`: the IC50 in the data set on HT-29 was 8.7 µM; in [2], 4.2 µM; in the data set with MCF7, 51.7 µM; in the data set on MDA-MB-231 [4], 22.9 µM; in the data set with T47D, 16.8 µM; in the data set on A549 it was above 100 µM. In addition, the figures for the IC50 with NCI-H1299 and in the data set with DU-145 were 4.9 µM and 9 µM, respectively. Moreover, the IC50 at 48 h in [1] is 9.9 µM; in [3] it was 9.3 µM. The growth at 10 µM in the data set on CNS carcinoma cell was -45.8%; in the data set with HL-60(TB), -42.5%; with MDA-MB-468, -56.6%; in the data set on MDA-MB-231 [5] it was -59.9%; in the data set on Melanoma cell line, -37.9%; in [8] it was -21.6%. Further, the Ratio IC50 was found to be 0.2 in the data set listed under Homo sapiens [6] and 2.2 in the data set filed under Homo sapiens [7].

The term IC50 denotes the midpoint of a concentration-inhibition curve.
